The values that follow come from ChEMBL document CHEMBL1777792, “Synthesis and evaluation of indole-based new scaffolds for antimicrobial activities--identification of promising candidates” (Bioorg Med Chem Lett, 2011).

Test [1] deals with Candida albicans. The test is described as follows: Antifungal activity against Candida albicans in yeast extract-peptone-glucose medium at 374 ug/ml after 48 hrs by disc diffusion assay in presence of 150 ug/ml of congo red. The format is functional. The method in brief: (§1)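 Disc diffusion on YEPD agar containing a cell-wall-disrupting agent (SDS, Congo red or calcofluor white) and spread with a set number of C. albicans cells. Compound and reference solvent spotted on 0.5 cm discs. Incubated at 30 °C, then inhibition zone diameter measured against solvent.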
(A growth-free zone around the sample is the usual read-out of agar diffusion tests.)

Test [2] relates to Candida albicans. The test is described as follows: Antifungal activity against Candida albicans in yeast extract-peptone-glucose medium at 374 ug/ml after 48 hrs by disc diffusion assay in presence of 0.01% of sodium dodecylsulphate. The class given is functional. Particulars: read-out: DIZ. The method in brief:
as §1

The test system of test [3] is Candida albicans. Kind of test: Antifungal activity against Candida albicans in yeast extract-peptone-glucose medium at 374 ug/ml after 48 hrs by disc diffusion assay in presence of rhodamine 6G.
Test [4] deals with Escherichia coli. The test is described as follows: Antibacterial activity against Escherichia coli harboring ampicillin-resistance gene encoding plasmid at 250 ug/ml after 24 hrs by disc diffusion assay. The class given is functional. The conditions noted are these: read-out: DIZ. The method in brief: (§2)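 Disc diffusion used an E. coli strain carrying a plasmid that encodes an ampicillin-resistance gene. Inhibition zone diameters were recorded and compared against the corresponding solvent controls.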

The test system of test [5] is Escherichia coli. Kind of test: Antibacterial activity against Escherichia coli harboring ampicillin-resistance gene encoding plasmid at 428 ug/ml after 24 hrs by disc diffusion assay. The format is functional. The conditions noted are these: read-out: DIZ. In outline: as §2
For test [6], the system named is Candida albicans. The test is described as follows: Antifungal activity against Candida albicans in yeast extract-peptone-glucose medium at 428 ug/ml after 48 hrs by disc diffusion assay in presence of 100 ug/ml of calcofluor white. The format is functional. The method in brief: as §1
In test [7] the test system is Candida albicans. Kind of test: Antifungal activity against Candida albicans in yeast extract-peptone-glucose medium at 428 ug/ml after 48 hrs by disc diffusion assay. The format is functional. The conditions noted are these: read-out: DIZ. The method in brief: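 Solid-phase assay on YEPD agar spread with a set number of C. albicans cells. Compound solution and reference solvent spotted onto 0.5 cm discs. Plates incubated at 30 °C, and inhibition zone diameter measured against solvent control.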

Test [8] deals with Candida albicans. Kind of test: Antifungal activity against Candida albicans in synthetic dextrose minimal medium after 48 hrs by ELISA based serial dilution method. Background: ELISA stands for enzyme-linked immunosorbent assay.
For test [9], the system named is Candida albicans. Kind of test: Antifungal activity against Candida albicans in yeast extract-peptone-glucose medium at 428 ug/ml after 48 hrs by disc diffusion assay in presence of rhodamine 6G.
Test [10] has as its system Candida albicans. Kind of test: Antifungal activity against Candida albicans in yeast extract-peptone-glucose medium at 428 ug/ml after 48 hrs by disc diffusion assay in presence of 0.01% of sodium dodecylsulphate. The class given is functional. The conditions noted are these: read-out: DIZ. The method in brief: as §1
Test [11] deals with Candida albicans. Kind of test: Antifungal activity against Candida albicans in yeast extract-peptone-glucose medium at 428 ug/ml after 48 hrs by disc diffusion assay in presence of 150 ug/ml of congo red. The format is functional. The method in brief: as §1
Test [12] deals with Candida albicans. The test is described as follows: Antifungal activity against Candida albicans in yeast extract-peptone-glucose medium at 375 ug/ml after 48 hrs by disc diffusion assay. The class given is functional. The conditions noted are these: read-out: DIZ. In outline:
(§3)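 C. albicans cells at a set number were spread on YEPD agar, either plain or containing the cell-wall disruptant named in the line (SDS, Congo red or calcofluor white). Compound solution, or the reference solvent as control, was spotted onto 0.5 cm discs placed on the lawn. Plates were incubated at 30 °C and the inhibition zone diameter was measured.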

The test system of test [13] is Candida albicans. Kind of test: Antifungal activity against Candida albicans in yeast extract-peptone-glucose medium at 375 ug/ml after 48 hrs by disc diffusion assay in presence of rhodamine 6G.
Test [14] concerns Escherichia coli. The test is described as follows: Antibacterial activity against Escherichia coli harboring ampicillin-resistance gene encoding plasmid at 500 ug/ml after 24 hrs by disc diffusion assay. The class given is functional. Particulars: read-out: DIZ. The method in brief: as §2
For test [15], the system named is Candida albicans. The test is described as follows: Antifungal activity against Candida albicans in yeast extract-peptone-glucose medium at 375 ug/ml after 48 hrs by disc diffusion assay in presence of 0.01% of sodium dodecylsulphate. The class given is functional. Particulars: read-out: DIZ. In outline:
as §3

In test [16] the test system is Candida albicans. Kind of test: Antifungal activity against Candida albicans in yeast extract-peptone-glucose medium at 375 ug/ml after 48 hrs by disc diffusion assay in presence of 100 ug/ml of calcofluor white. The format is functional. In outline: as §3
The test system of test [17] is Candida albicans. The test is described as follows: Antifungal activity against Candida albicans in yeast extract-peptone-glucose medium at 375 ug/ml after 48 hrs by disc diffusion assay in presence of 150 ug/ml of congo red. The class given is functional. The method in brief:
as §3

For test [18], the system named is Candida albicans. Kind of test: Antifungal activity against Candida albicans in yeast extract-peptone-glucose medium at 250 ug/ml after 48 hrs by disc diffusion assay in presence of rhodamine 6G.
In test [19] the test system is Candida albicans. Kind of test: Antifungal activity against Candida albicans in yeast extract-peptone-glucose medium at 250 ug/ml after 48 hrs by disc diffusion assay in presence of 100 ug/ml of calcofluor white. The class given is functional. The method in brief: as §3
Test [20] concerns Candida albicans. Kind of test: Antifungal activity against Candida albicans in yeast extract-peptone-glucose medium at 250 ug/ml after 48 hrs by disc diffusion assay. The format is functional. The conditions noted are these: read-out: DIZ. In outline: as §3
The subject of test [21] is Candida albicans. Kind of test: Antifungal activity against Candida albicans in yeast extract-peptone-glucose medium at 250 ug/ml after 48 hrs by disc diffusion assay in presence of 0.01% of sodium dodecylsulphate. The format is functional. Particulars: read-out: DIZ. In outline:
as §3

Test [22] concerns Candida albicans. Kind of test: Antifungal activity against Candida albicans in yeast extract-peptone-glucose medium at 250 ug/ml after 48 hrs by disc diffusion assay in presence of 150 ug/ml of congo red. The class given is functional. In outline: as §3
Test [23] has as its system Candida albicans. The test is described as follows: Antifungal activity against Candida albicans in yeast extract-peptone-glucose medium at 150 ug/ml after 48 hrs by disc diffusion assay in presence of 0.01% of sodium dodecylsulphate. Particulars: read-out: DIZ. The format is functional. In outline: as §3
In test [24] the test system is Candida albicans. Kind of test: Antifungal activity against Candida albicans in yeast extract-peptone-glucose medium at 150 ug/ml after 48 hrs by disc diffusion assay in presence of 100 ug/ml of calcofluor white. The class given is functional. In outline:
as §3

Test [25] has as its system Escherichia coli. Kind of test: Antibacterial activity against Escherichia coli harboring ampicillin-resistance gene encoding plasmid at 300 ug/ml after 24 hrs by disc diffusion assay. The class given is functional. The conditions noted are these: read-out: DIZ. In outline: as §2
Test [26] concerns Candida albicans. The test is described as follows: Antifungal activity against Candida albicans in yeast extract-peptone-glucose medium at 150 ug/ml after 48 hrs by disc diffusion assay in presence of 150 ug/ml of congo red. Particulars: read-out: DIZ. The class given is functional. The method in brief: as §3
For test [27], the system named is Candida albicans. The test is described as follows: Antifungal activity against Candida albicans in yeast extract-peptone-glucose medium at 150 ug/ml after 48 hrs by disc diffusion assay. The class given is functional. Particulars: read-out: DIZ. In outline:
as §3

Take `O=C(C(=O)N1CCCCC1)c1cn(CCCn2cc(C(=O)C(=O)N3CCCCC3)c3ccccc32)c2ccccc12`: the “diameter of the inhibition zone (DIZ)” value in the test with Candida albicans [1] and in the test with Candida albicans [3] was 6.5 mm throughout. Besides, the zone of inhibition at 374 µg/mL in the test on Candida albicans [2] is 7.5 mm. In the test with Escherichia coli [4], the zone of inhibition at 250 µg/mL was found to be 9.5 mm.

What is called IC50 is the concentration that gives 50% inhibition. Low readings indicate greater potency in that assay, high ones weaker potency in that assay. Turning to `O=C(C(=O)N1CCCC1)c1cn(CCCn2cc(C(=O)C(=O)N3CCCC3)c3ccccc32)c2ccccc12`, the zone of inhibition at 428 µg/mL in the test on Escherichia coli [5] came to 8 mm; in the test with Candida albicans [7], 7.5 mm; in the test with Candida albicans [10], 6.5 mm. For the same compound, the “diameter of the inhibition zone (DIZ)” value with Candida albicans [6] is listed as 6.5 mm; with Candida albicans [9], 6.5 mm; in the test on Candida albicans [11], 5.5 mm. In addition, half-maximal inhibition in the test on Candida albicans [8] (IC50) required 465 µM.

Regarding `O=C(C(=O)N1CCOCC1)c1cn(CCCn2cc(C(=O)C(=O)N3CCOCC3)c3ccccc32)c2ccccc12`, the zone of inhibition at 375 µg/mL worked out at 7 mm in the test on Candida albicans [12] and 8.5 mm in the test on Candida albicans [15]. For the same compound, the “diameter of the inhibition zone (DIZ)” value in the test with Candida albicans [13] is 7.5 mm; in the test with Candida albicans [16], 6.5 mm; with Candida albicans [17], 8 mm. Also, the zone of inhibition at 500 µg/mL in the test with Escherichia coli [14] stood at 6 mm.

In the case of `O=C(NCc1ccccc1)C(=O)c1cn(CCCn2cc(C(=O)C(=O)NCc3ccccc3)c3ccccc32)c2ccccc12`, the “diameter of the inhibition zone (DIZ)” value was 7 mm with Candida albicans [18], 7 mm in the test on Candida albicans [19] and 8 mm with Candida albicans [22]. For the same compound, the zone of inhibition at 250 µg/mL with Candida albicans [20] worked out at 9 mm; in the test on Candida albicans [21], 8.5 mm; in the test on Escherichia coli [4], 12 mm. The IC50 with Candida albicans [8] was determined as 121 µM.

`O=C(C(=O)N1CCCCC1)c1cn(CCCCn2cc(C(=O)C(=O)N3CCCCC3)c3ccccc32)c2ccccc12`: the zone of inhibition at 150 µg/mL was 6.5 mm with Candida albicans [23], 6 mm in the test on Candida albicans [26] and 6 mm in the test on Candida albicans [27]. Besides, the “diameter of the inhibition zone (DIZ)” value in the test on Candida albicans [24] is 6 mm. Besides, the zone of inhibition at 300 µg/mL with Escherichia coli [25] turned out to be 10.5 mm.

As to `O=C(C(=O)N1CCCC1)c1cn(CCCCn2cc(C(=O)C(=O)N3CCCC3)c3ccccc32)c2ccccc12`, the values for the zone of inhibition at 375 µg/mL in the test with Candida albicans [12] and in the test with Candida albicans [15] were 7.5 mm and 8 mm, respectively. Besides, the “diameter of the inhibition zone (DIZ)” value with Candida albicans [13] is given as 7.5 mm; with Candida albicans [16], 7.5 mm; in the test on Candida albicans [17], 8 mm. In the test on Candida albicans [8], this compound had an IC50 of 78 µM. The zone of inhibition at 500 µg/mL with Escherichia coli [14] was found to be 10.5 mm.
